In the library only some 5.9% were active in any assay of this set; here they are far more common.
Cav3 T inh: inhibitors of human Cav3.2 T-type calcium channel. O95180. Cav3.2-expressing cells, Fluo-4 calcium fluorescence FDSS; hits give low values. B-score at 10 µM. 100,000 tested, 4% active;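 active = single-dose well whose peak fluorescence ratio is a statistical outlier from its plate by either plate-standardised score or position-corrected B-score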
Phagocytosis inh: blocks phagocytosis by macrophages | AID 1029 | inhibition, % at 5 µM | J774A.1 macrophage IgG-bead phagocytosis, imaging | 110,000 tested, 0.07% active;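 active = inhibition above the mean of the plate negative controls plus 5 SD, cut at about 13% in these data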;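 also: phagocytic index as fraction of beads internalized from green versus red external bead signal; plate controls were DMSO negative control for no effect and cytochalasin-D positive control for full effect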
DAT uptake mod: changed human dopamine transporter uptake under cocaine IC80. 110,000 tested, 1.3% active. B-score at 10 µM. LLC-PK1 hDAT cells, [14C]-dopamine uptake with cocaine IC80; actives deviate in either direction. Q01959;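 active = Z score or B-score, a plate-position-corrected score, falls beyond the plate's 99.7% confidence bounds, in either direction; inactive = both scores lie inside the 99.7% bounds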;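 also: scored against the spread of the other compound wells on the same plate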
Target sequence (Q01959 whole entry, looked up): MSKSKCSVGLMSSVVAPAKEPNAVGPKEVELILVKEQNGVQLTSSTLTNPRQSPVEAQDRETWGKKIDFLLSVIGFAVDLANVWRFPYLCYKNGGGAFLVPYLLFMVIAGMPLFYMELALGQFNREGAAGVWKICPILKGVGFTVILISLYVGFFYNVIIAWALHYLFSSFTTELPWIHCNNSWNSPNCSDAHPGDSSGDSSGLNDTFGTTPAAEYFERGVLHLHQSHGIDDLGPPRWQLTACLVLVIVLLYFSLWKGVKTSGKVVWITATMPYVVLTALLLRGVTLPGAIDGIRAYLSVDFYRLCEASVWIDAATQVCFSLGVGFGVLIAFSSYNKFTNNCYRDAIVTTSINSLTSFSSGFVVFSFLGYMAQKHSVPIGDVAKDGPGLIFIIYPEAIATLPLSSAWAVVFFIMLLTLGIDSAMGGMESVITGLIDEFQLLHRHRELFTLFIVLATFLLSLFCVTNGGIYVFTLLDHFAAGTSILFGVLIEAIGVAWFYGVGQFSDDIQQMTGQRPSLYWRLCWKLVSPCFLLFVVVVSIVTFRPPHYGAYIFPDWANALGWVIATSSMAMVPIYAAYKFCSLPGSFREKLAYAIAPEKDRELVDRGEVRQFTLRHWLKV
HIV Rev-RRE inh: HIV Rev-RRE protein-RNA interaction inhibition; 97,000 tested, 0.79% active; inhibition, % at 8 µM; AID 704; Rev peptide-RRE RNA binding, FRET; P05866;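 active = inhibition above the screen-wide mean plus 3 SD, cut at about 35% in these data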;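 also: 0% = median DMSO wells and 100% = median Neomycin B control wells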
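Assay system: Rev peptide and RRE RNA, both fluorescently labelled; times: 5 min preincubation and 15 min binding, 25 °C; detection: FRET, ex 480 nm, em 540 and 671 nm; read-out basis: % inhibition from 671/540 nm acceptor-to-donor ratio, scaled between controls; benchmarks: DMSO low control, neomycin B high control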
Measles CPE: protection of cells from measles virus. Measles virus-infected cells, CPE protection, absorbance. protection (pct of control), % at 4 µM. 140,000 tested, 1.5% active. AID 841; in the data active = protection mostly above about 24%, no sharp cut-off; inactive = mostly below about 26%
PTK2B oligo ant: antagonists of human Pyk2 oligomerization; Q293 cells, Pyk2 FERM NanoBiT luminescence; hits give low values; z-score (the deposit names both 25 µM and 10 µM); 99,000 tested, 0.83% active; AID 1347419;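 active = Z-score of -3 or lower, scaled per plate to the spread of control and sample wells; inactive = z-score above -3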;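 also: negative z-score means lost luminescence so less FERM oligomerization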
* hit, by the source's call; . = no result shown; [ ] = remark or other dose.

SMILES	Cav3 T inh	Phagocytosis inh	DAT uptake mod	HIV Rev-RRE inh	Measles CPE	PTK2B oligo ant
Cc1cc(C(=O)Cn2nnc(-c3ccc(Cl)cc3)n2)c(C)n1CC1CCCO1 (configuration not stated)	-5.2*	.	0.24	0	15	1.4
CCn1cc(Cl)c(C(=O)N2N=C3/C(=C/c4cccs4)CCCC3C2c2cccs2)n1 (configuration not stated)	-5.6*	.	1.9	-7	1	-1.2
CN(Cc1ccccc1F)c1nc(-c2cccs2)nc2ccccc12	.	5	.	.	21	.
CC(NC(=O)c1cccc(Cn2cc([N+](=O)[O-])cn2)c1)c1ccc(C(C)(C)C)cc1 (configuration not stated)	-4.3*	0	-0.14	5	3	-0.43
O=C(Nc1ccccc1)c1cccc(S(=O)(=O)Oc2ccc([N+](=O)[O-])cc2)c1	.	-3	.	.	14	.
O=C(Nc1cccc(Cl)c1)c1cc(S(=O)(=O)NCCc2ccc(Cl)cc2)ccc1F	.	-3	.	.	22	.
CCCC(=O)OCCn1c(Br)nc2c1c(=O)[nH]c(=O)n2C	3	.	-0.044	7	35*	-0.13
O=C(c1ccccc1)N(Cc1ccccc1)c1ccccn1	0.46	-1	-0.6	6	14	-0.16
CC(C)C(=O)Nc1ccc(S(=O)(=O)Nc2nccc(/C=C/c3ccccc3)n2)cc1	.	.	.	.	36	.
Cc1nc(NC(=O)c2ccccc2)sc1-c1csc(Nc2ccc(Cl)cc2Cl)n1	0.24	.	2.4*	6	4	.
COc1cc(S(=O)(=O)N2CCCCC2)ccc1NC(C)=O	0.009	-2	-0.12	3	52*	-0.42
COC(=O)c1ccc(OC)c(CSc2nnc(COc3ccc(Cl)cc3)o2)c1	-5.8*	.	0.62	12	9	-0.15
COCCNC(=O)c1c(N)n(CCC2=CCCCC2)c2nc3ccccc3nc12	-2.1	0	0.81	56*	3	0.3
CC(C)[C@H]1C=C(C(=O)O)O[C@@H](OCCCCO)C1	0.24	.	0.029	.	.	.
Clc1ccc(OCc2nnc(SCc3nnc(-c4ccccc4)o3)o2)c(Cl)c1	-6.1*	0	0.83	2	12	-0.8
Clc1ccc(-n2c(SCc3nc4ccccc4[nH]3)nnc2-c2ccncc2)cc1	0.24	1	-0.056	0	11	0.17
CS(=O)(=O)N(Cc1ccccc1)c1ccc(C(=O)N2CCc3ccccc3C2)cc1	-1.3	.	-1.9	5	8	-0.71
CN(C)c1ccc(/C=C/C(=O)c2cccc(Br)c2)cc1	-7.5*	.	0.42	131*[fluorescence artefact?]	13	-0.27
COC(=O)c1ccc(OC)c(CSc2nnc(COc3ccccc3)o2)c1	-4	-1	0.03	15	13	-2.1
COCCn1c(=NC(=O)CSC(C)=O)sc2cc(OC)ccc21	-5.9*	0	-1.3	.	11	.
CCOc1cc(/C=N/NC(=O)CNc2ccc(C)cc2)ccc1OC(=O)c1ccccc1	-1.3	174*	1.7	11	10	-0.11
CCOc1nc(S(=O)(=O)c2ccc(C)cc2)c(Cl)s1	-0.55	-1	-0.97	-2	4	-0.56
O=C(Nc1ccc(Cn2cccn2)cc1)c1ccc(COc2ccc(Br)cc2)cc1	-0.46	.	0.94	8	18	-0.11
NC(=O)c1cc2ccc(O)cc2oc1=Nc1ccccc1	0.73	1	-0.83	.	30*	-1.1
CC(C)(C)N1C(=O)Cc2c1nc(N)c1c(N)nc(N3CCCCC3CO)c(C#N)c21 (configuration not stated)	-0.024	-1	-4.2*	30	5	-2.7
COc1ccc([N+](=O)[O-])cc1NC(=O)Nc1ccccc1	.	-8	.	.	8	.
Cc1nnc(SCC(=O)Nc2nsc(-c3ccc(C(C)(C)C)cc3)n2)s1	-7.6*	.	1.4	1	12	.
COc1ccc(C(=O)CSc2nnc(CN3CCCCC3)n2-c2ccc(Cl)cc2)cc1OC	.	-11	.	.	2	.
COc1cc(COCC(O)CN2CCOCC2)cc(OC)c1OC (configuration not stated)	.	4	0.029	4	32*	1.7
Cc1ccc(N(CN2C(=O)c3ccccc3C2=O)C(=O)c2ccc([N+](=O)[O-])cc2[N+](=O)[O-])cc1	.	-5	.	.	10	.
